Results from different studies.
PRPF4B: Serine/threonine-protein kinase PRP4 homolog (PRPF4B, Homo sapiens, UniProt Q13523)

SMILES | target | effect on | mode | method | tested at | endpoint | result
CCN1CCN(Cc2ccc(C(=O)Nc3ccc(C)c(Oc4ccc5c(c4)CC(=O)N5)c3)cc2C(F)(F)F)CC1 | PRPF4B | binding | – | competition with immobilised ligand | 1 µM | remaining binding | 100%
CCN(CC)CCCC[C@H](NC(=O)[C@H](CC(C)C)NC(=O)[C@H](C)NC(=O)[C@H](Cc1ccccc1)NC(=O)c1ccc(C(C)(C)C)cc1)C(=O)N[C@@H](CO)C(=O)OC | SWI/SNF-related matrix-associated actin-dependent regulator of chromatin subfamily A member 2 (SMARCA2, Homo sapiens, UniProt P51531) | thermal stability | – | DSF | 25 µM | ΔTm | 0.14 °C
Cn1cc(-c2cccc(N3CCc4c(sc5c4CC(C)(C)C5)C3=O)c2CO)cc(Nc2ccncn2)c1=O | Serine/threonine-protein kinase mTOR (MTOR, Homo sapiens, UniProt P42345) | enzyme activity | inhibitor | – | 1 µM | inhibition | -4%
CC[C@H](C)[C@H](NC(=O)[C@H](CO)NC(=O)[C@@H](N)CCCCN)C(=O)N[C@H](C(=O)N[C@@H](CC(N)=O)C(=O)N[C@@H](Cc1ccccc1)C(=O)N[C@@H](CCC(=O)O)C(=O)N[C@@H](CCCCN)C(=O)N[C@@H](CC(C)C)C(=O)O)[C@@H](C)CC | Endoplasmic reticulum aminopeptidase 2 (ERAP2, Homo sapiens, UniProt Q6P179) | enzyme activity | substrate | mass spectrometry | – | Km | 12.3 µM
C#Cc1n[nH]c2c(-c3cn(C(C)c4ccccn4)c(=O)[nH]c3=O)cc(F)cc12 (stereo not drawn) | Epidermal growth factor receptor (EGFR, Homo sapiens, UniProt P00533, L858R/T790M) | enzyme activity | inhibitor | – | 1 µM | inhibition | -1.7%
Cc1nn(C)cc1-c1nc2c(N3CCN(Cc4ccc(Cl)cc4)CC3)c(Cl)cnc2[nH]1 | Epidermal growth factor receptor (EGFR, Homo sapiens, UniProt P00533, G719C) | binding | – | competition with immobilised ligand | 1 µM | remaining binding | 86%
O=C(Nc1cccnn1)N1CCN([C@@H]2CCOc3cc(C(F)(F)F)ccc32)CC1 | Neuropeptide Y receptor type 1 (NPY1R, Homo sapiens, UniProt P25929) | cell-free assay | – | – | 20 µM | inhibition | -5%
Nc1ncc(-c2nc(N3CCOCC3)nc(N3CCOCC3)n2)c(C(F)F)n1 | Microtubule-associated serine/threonine-protein kinase 1 (MAST1, Homo sapiens, UniProt Q9Y2H9) | binding | – | competition with immobilised ligand | 10 µM | remaining binding | 90%
COc1cc(Cl)c(C(=O)N[C@@H](CN[C@H]2CC[C@@H](N)CC2)Cc2ccc(C#N)cc2)cc1-c1ccc(CN[C@H](C)c2ccc(C)cc2)o1 | PRPF4B | enzyme activity | inhibitor | – | 1 µM | remaining activity | 90%
Cn1cc(-c2cc(F)cc(N3CCn4c(cc5c4CCCC5)C3=O)c2CO)cc(Nc2ccc(N3CCN(C4COC4)CC3)cn2)c1=O | PAS domain-containing serine/threonine-protein kinase (PASK, Homo sapiens, UniProt Q96RG2) | enzyme activity | inhibitor | – | 0.1 µM | inhibition | -1%
Nc1cccc(-c2nsc(=O)o2)c1 | Proteasome Macropain subunit MB1 (PSMB5, Homo sapiens, UniProt P28074) | enzyme activity | inhibitor | – | – | kinact/KI | 7.2 M⁻¹ s⁻¹
COc1ncccc1-c1cnn2ccc(N3CCN(C(=O)OC(C)C)CC3)nc12 | PRPF4B | binding | – | competition with immobilised ligand | 1 µM | remaining binding | 28%
